≈ marks a conversion by molar mass, not a printed value.
Key:
[1] = system: Staphylococcus aureus; test: Bactericidal activity against methicillin-resistant Staphylococcus aureus NRS119 up to 18 hrs by broth microdilution assay; format: functional; conditions: NRS119, 18 h, read-out: MBC99.9
[2] = system: Staphylococcus aureus; test: Antibacterial activity against vancomycin-resistant Staphylococcus aureus VRS12 after 20 hrs by broth microdilution assay; format: functional; conditions: VRS12, 20 h
Method in brief: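 Broth microdilution per CLSI in cation-adjusted Mueller Hinton broth. Compounds serially diluted, in triplicate. Incubation at 37 °C for at least 20 hours. MIC taken as the lowest concentration with no visible bacterial growth.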

[3] = system: Staphylococcus aureus; test: Ratio of MBC to MIC for methicillin-resistant Staphylococcus aureus NRS119; format: functional
Method in brief: (§1)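 MBC/MIC ratio. […] MBC by plating no-growth wells onto tryptic soy agar at 37 °C for at least 18 h; taken as the concentration giving 99.9% growth inhibition.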

[4] = system: Staphylococcus aureus; test: Ratio of MBC to MIC for vancomycin-resistant Staphylococcus aureus VRS10; format: functional; method in brief: as §1
[5] = Induction of proton motive force collapse in Escherichia coli inverted membrane vesicle in presence of succinate/O2-driven PMF generation system by ACMA-based fluorescence assay; format: functional, cell membranes
Method in brief: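 E. coli inverted membrane vesicles had proton motive force generated either by ATP or by succinate/O2. PMF collapse was followed as a dose response to give EC50, with CCCP as the reference uncoupler.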

[6] = system: Staphylococcus aureus; test: Antibacterial activity against methicillin-resistant Staphylococcus aureus USA300 in neutropenic Balb/c mouse thigh infection model assessed as reduction in bacterial burden in thigh at 20 mg/kg, ip administered twice at 2 and 12 hrs post infection and measured at 24 hrs post infection relative to control; format: functional; set-up: scale not given: the % may be the effect or the level left
Method in brief: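 Female BALB/c mice, 6–8 weeks old, n=5, made neutropenic with i.p. cyclophosphamide 150 and 100 mg/kg on days −4 and −1. Right thigh injected with 100 μL of 5.35×10^7 CFU/mL USA300. […] Thighs harvested at 24 h and counted as CFU/g on mannitol salt agar.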

Which results are given for C/C(=N\NC(=N)N)c1sc(-c2ccc(C#CC3CC3)cc2)nc1C?
MBC [1]: 2 µg/mL (≈ 5.93 µM); MIC [2]: 2 µg/mL (≈ 5.93 µM); Ratio [3]: <=3; Ratio [4]: <=3; EC50 [5]: 28 µM; Activity [6]: 77%

Reference: ChEMBL document CHEMBL4196022, “Alkynyl-containing phenylthiazoles: Systemically active antibacterial agents effective against methicillin-resistant Staphylococcus aureus (MRSA)” (Eur J Med Chem, 2018)
